Data: ChEMBL document CHEMBL4118105, “High-Affinity Peptidomimetic Inhibitors of the DCN1-UBC12 Protein-Protein Interaction” (J Med Chem, 2018)
Starred links: 1 amine or outer side, 2 acyl side, 3 side chain; linkers in the order of their positions; H or OH if unused. Non-standard residues stand in square brackets, D forms with d. Residues, ends and D or L forms follow the SMILES beside them. *: point of attachment. 2Nal = N[C@@H](Cc1ccc2ccccc2c1)C(=O)O; Cyclopropanecarbonyl = O=C(C1CC1)*; NHPhenethyl = c1ccc(CCN*)cc1; Isovaleryl = CC(C)CC(=O)*; Isobutyryl = CC(C)C(=O)*; CO = O=C([*:1])[*:2]; NHBn = c1ccc(CN*)cc1; Propionyl = CCC(=O)*; Butyryl = CCCC(=O)*; NHPh = c1ccc(N*)cc1; Moc = COC(=O)*; For = O=C*

Target: T1, DCN1-like protein 1 (Homo sapiens, UniProt Q96GG9)
Experiment: Binding affinity to biotin labeled recombinant N-terminal His6-tagged human DCN1 (58 to 259 residues) expressed in Escherichia coli Rosetta2 cells by biolayer interferometry analysis
In short: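 Recombinant human DCN1 (58–259) was biotinylated at a 1:1 molar ratio in PBS for 2 h at 4 °C, dialyzed, then loaded on super streptavidin sensors from a 10 μg/mL solution. Blocked streptavidin sensors served as reference.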

T1 sequence (Q96GG9 whole entry, the tested form may be a part): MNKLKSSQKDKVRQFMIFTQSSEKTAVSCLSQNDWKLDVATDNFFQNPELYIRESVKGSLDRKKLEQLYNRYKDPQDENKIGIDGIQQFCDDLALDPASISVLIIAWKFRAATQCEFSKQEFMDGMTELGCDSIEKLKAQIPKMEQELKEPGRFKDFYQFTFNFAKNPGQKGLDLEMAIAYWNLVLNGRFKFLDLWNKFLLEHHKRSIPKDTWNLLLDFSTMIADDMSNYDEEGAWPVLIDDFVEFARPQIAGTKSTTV

| SMILES | Kd |
| --- | --- |
| CCC(=O)N[C@@H](Cc1ccc2ccccc2c1)C(=O)N[C@H](C(=O)N[C@@H](CCCCN)C(=O)NC(c1ccccc1)c1ccccc1)C1CCCC1 | 56.4 nM |
| CCC(=O)N[C@@H](Cc1nc2ccc(Cl)cc2s1)C(=O)N[C@H](C(=O)N[C@@H](CCCCN)C(=O)N[C@@H]1CCOc2ccccc21)C1CCCC1 | 4.1 nM |
| CCC(=O)N[C@@H](Cc1nc2ccccc2s1)C(=O)N[C@H](C(=O)N[C@@H](CCCCN)C(=O)NC(c1ccccc1)c1ccccc1)C1CCCC1 | 31.8 nM |
| CCC(=O)N[C@@H](Cc1nc2ccc(F)cc2s1)C(=O)N[C@H](C(=O)N[C@@H](CCCCN)C(=O)NC(c1ccccc1)c1ccccc1)C1CCCC1 | 37 nM |
| CCC(=O)N[C@@H](Cc1nc2ccc(Cl)cc2s1)C(=O)N[C@H](C(=O)N[C@@H](CCCCN(C)C)C(=O)N[C@@H]1CCOc2ccccc21)C1CCCC1 | 5.7 nM |
| CCC(=O)N[C@@H](Cc1nc2ccc(Cl)cc2s1)C(=O)N[C@H](C(=O)N[C@@H](CCCCN)C(=O)NC(c1ccccc1)c1ccccc1)C1CCCC1 | 8.1 nM |
| CCC(=O)N[C@@H](Cc1nc2ccc(Cl)cc2s1)C(=O)N[C@H](C(=O)N[C@@H](CCCCN)C(=O)N[C@@H]1CCCc2ccccc21)C1CCCC1 | 8.3 nM |

Target: T1, DCN1-like protein 1
Experiment: Displacement of (S)-N1-((19S,22S)-26-Amino-19-carbamoyl-1-(3',6'-dihydroxy-3-oxo-3H-spiro[isobenzofuran-1,9'-xanthen]-5-yl)-1,13,21-trioxo-5,8,11-trioxa-2,14,20-triazahexacosan-22-yl)-2-((2S,5S,8S,11S,14S,17S,20S,23S,26S)-2-(3-amino-3-oxopropyl)-5,20-bis(4-aminobutyl)-14-benzyl-23-((S)-sec-butyl)-11-(hydroxymethyl)-8,17-diisobutyl-26-(naphthalen-2-ylmethyl)-4,7,10,13,16,19,22,25,28-nonaoxo-3,6,9,12,15,18,21,24,27-nonaazanonacosanamido)pentanediamide from recombinant N-terminal His6-tagged human DCN1 (58 to 259 residues) expressed in Escherichia coli Rosetta2 cells after 30 mins by fluorescence polarization assay

| SMILES | IC50 | Ki |
| --- | --- | --- |
| CC[C@H](C)[C@H](NC(=O)[C@H](Cc1ccc2ccccc2c1)NC(=O)NC)C(=O)N[C@@H](CCCCN)C(=O)N[C@@H](CC(C)C)C(N)=O ({NHMe-CO}-[2Nal]IKL-NH2) | 18500 nM | 4000 nM |
| CC[C@H](C)[C@H](NC(=O)[C@H](Cc1ccc2ccccc2c1)NC(=O)CC(C)C)C(=O)N[C@@H](CCCCN)C(=O)N[C@@H](CC(C)C)C(N)=O (Isovaleryl-[2Nal]IKL-NH2) | > 20000 nM |  |
| CCCC(=O)N[C@@H](Cc1ccc2ccccc2c1)C(=O)N[C@H](C(=O)N[C@@H](CCCCN)C(=O)N[C@@H](CC(C)C)C(N)=O)[C@@H](C)CC (Butyryl-[2Nal]IKL-NH2) | 37000 nM | 8000 nM |
| CCC(=O)N[C@@H](Cc1ccc2ccccc2c1)C(=O)N[C@H](C(=O)N[C@@H](CCCCN)C(=O)NC(c1ccccc1)c1ccccc1)C1CCCCC1 | 613 nM | 97.3 nM |
| CCC(=O)N[C@@H](Cc1ccc2ccccc2c1)C(=O)N[C@H](C(=O)N[C@@H](CCCCN)C(=O)NCc1ccccc1)[C@@H](C)CC (Propionyl-[2Nal]-Ile-Lys-NHBn) |  | 810 nM |
| CCC(=O)N[C@@H](Cc1ccc2ccccc2c1)C(=O)N[C@H](C(=O)N[C@@H](CCCCN)C(=O)NC(c1ccccc1)c1ccccc1)C1CCCC1 | 330 nM | 36.3 nM |
| CCC(=O)N[C@@H](Cc1ccc2ccccc2c1)C(=O)N[C@H](C(=O)N[C@@H](CCCCN)C(=O)N[C@H]1CCc2ccccc21)[C@@H](C)CC |  | 380 nM |
| CCC(=O)N[C@@H](Cc1ccc2ccccc2c1)C(=O)N[C@H](C(=O)N[C@@H](CCCCN)C(=O)N[C@H]1CCCc2ccccc21)[C@@H](C)CC |  | 140 nM |
| CC[C@H](C)[C@H](NC(=O)[C@@H](N)Cc1ccc2ccccc2c1)C(=O)N[C@@H](CCCCN)C(=O)N[C@@H](CC(C)C)C(N)=O (H-[2Nal]IKL-NH2) | > 100000 nM |  |
| CCC(=O)N[C@@H](Cc1ccc2ccccc2c1)C(=O)N[C@@H](CC1CCCCC1)C(=O)N[C@@H](CCCCN)C(=O)NC(c1ccccc1)c1ccccc1 | 368 nM | 44.3 nM |
| CC[C@H](C)[C@H](NC(=O)[C@H](Cc1ccc2ccccc2c1)NC(=O)C(C)C)C(=O)N[C@@H](CCCCN)C(=O)N[C@@H](CC(C)C)C(N)=O (Isobutyryl-[2Nal]IKL-NH2) | 16500 nM | 3500 nM |
| CCC(=O)N[C@@H](Cc1nc2cc(Cl)ccc2s1)C(=O)N[C@H](C(=O)N[C@@H](CCCCN)C(=O)NC(c1ccccc1)c1ccccc1)C1CCCC1 |  | 88.6 nM |
| CCC(=O)N[C@@H](Cc1nc2c(F)cccc2s1)C(=O)N[C@H](C(=O)N[C@@H](CCCCN)C(=O)NC(c1ccccc1)c1ccccc1)C1CCCC1 | 4920 nM | 1030 nM |
| CCC(=O)N[C@@H](Cc1ccc2ccccc2c1)C(=O)N[C@@H](Cc1cccs1)C(=O)N[C@@H](CCCCN)C(=O)NC(c1ccccc1)c1ccccc1 |  | 174 nM |
| CCC(=O)N[C@@H](Cc1ccc2ccccc2c1)C(=O)N[C@@H](CC(F)(F)F)C(=O)N[C@@H](CCCCN)C(=O)NC(c1ccccc1)c1ccccc1 | 3270 nM | 672 nM |
| CC[C@H](C)[C@H](NC(=O)[C@H](Cc1ccc2ccccc2c1)NC(=O)C1CC1)C(=O)N[C@@H](CCCCN)C(=O)N[C@@H](CC(C)C)C(N)=O (Cyclopropanecarbonyl-[2Nal]IKL-NH2) | 25100 nM | 5400 nM |

| SMILES | IC50 | Ki |
| --- | --- | --- |
| CCC(=O)N[C@@H](Cc1nc2ccccc2s1)C(=O)N[C@H](C(=O)N[C@@H](CCCCN)C(=O)NC(c1ccccc1)c1ccccc1)C1CCCC1 |  | 50.7 nM |
| CC[C@H](C)[C@H](NC(=O)[C@H](CCSC)NC(C)=O)C(=O)N[C@@H](CCCCN)C(=O)N[C@@H](CC(C)C)C(N)=O (Ac-MIKL-NH2) | 599000 nM | 130000 nM |
| CCC(=O)N[C@@H](Cc1nc2ccc(F)cc2s1)C(=O)N[C@H](C(=O)N[C@@H](CCCCN)C(=O)NC(c1ccccc1)c1ccccc1)C1CCCC1 |  | 54.4 nM |
| CC[C@H](C)[C@H](NC(=O)[C@H](Cc1ccc2ccccc2c1)NC=O)C(=O)N[C@@H](CCCCN)C(=O)N[C@@H](CC(C)C)C(N)=O (For-[2Nal]IKL-NH2) | 128000 nM | 27500 nM |
| CCC(=O)N[C@@H](Cc1nc2cc(F)ccc2s1)C(=O)N[C@H](C(=O)N[C@@H](CCCCN)C(=O)NC(c1ccccc1)c1ccccc1)C1CCCC1 |  | 224 nM |
| CCC(=O)N[C@@H](Cc1ccc2ccccc2c1)C(=O)N[C@H](C(=O)N[C@@H](CCCCN)C(=O)N[C@@H]1CCCc2ccccc21)[C@@H](C)CC | 550 nM | 84 nM |
| CCC(=O)N[C@@H](Cc1ccc2ccccc2c1)C(=O)N[C@H](C(=O)N[C@@H](CCCCN)C(=O)N[C@@H](CC(C)C)C(N)=O)[C@@H](C)CC (Propionyl-[2Nal]IKL-NH2) | 5200 nM | 1100 nM |
| CCC(=O)N[C@@H](Cc1ccc2ccccc2c1)C(=O)N[C@@H](CC(C)(C)C)C(=O)N[C@@H](CCCCN)C(=O)NC(c1ccccc1)c1ccccc1 |  | 42.9 nM |
| CCC(=O)N[C@@H](Cc1ccc2ccccc2c1)C(=O)N[C@H](C(=O)N[C@@H](CCCCN)C(=O)NC(c1ccccc1)c1ccccc1)[C@@H](C)CC |  | 97 nM |
| CC[C@H](C)[C@H](NC(=O)[C@H](Cc1ccc2ccccc2c1)NC(=O)OC)C(=O)N[C@@H](CCCCN)C(=O)N[C@@H](CC(C)C)C(N)=O (Moc-[2Nal]IKL-NH2) | > 50000 nM |  |
| CC[C@H](C)[C@H](NC(=O)[C@H](Cc1ccc2ccccc2c1)NC(C)=O)C(=O)N[C@@H](CCCCN)C(=O)N[C@@H](CC(C)C)C(N)=O (Ac-[2Nal]IKL-NH2) | 16800 nM | 3600 nM |
| CCC(=O)N[C@@H](Cc1ccc2ccccc2c1)C(=O)N[C@H](C(=O)N[C@@H](CCCCN)C(=O)Nc1ccccc1)[C@@H](C)CC (Propionyl-[2Nal]-Ile-Lys-NHPh) | 34900 nM | 7500 nM |
| CCC(=O)N[C@@H](Cc1nc2ccc(Cl)cc2s1)C(=O)N[C@H](C(=O)N[C@@H](CCCCN)C(=O)NC(c1ccccc1)c1ccccc1)C1CCCC1 | 132 nM | < 50 nM |
| CCC(=O)N[C@@H](Cc1ccc2ccccc2c1)C(=O)N[C@H](C(=O)N[C@@H](CCCCN)C(=O)N[C@@H]1CCc2ccccc21)[C@@H](C)CC |  | 160 nM |
| CCC(=O)N[C@@H](Cc1ccc2ccccc2c1)C(=O)N[C@H](C(=O)N[C@@H](CCCCN)C(=O)NCCc1ccccc1)[C@@H](C)CC (Propionyl-[2Nal]-Ile-Lys-NHPhenethyl) | 10800 nM | 2500 nM |
